This is an account of results in ChEMBL document CHEMBL3045020, “Insect antifeedant activity of flavones and chromones against Spodoptera litura” (2003).

In the assay the test system is Spodoptera litura. Put plainly: Antifeedant activity against Spodoptera litura F. by choice leaf disk assay. The assay is classed as functional. The gist of the method: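 Antifeedant value calculated from the rate of leaf consumption. A straight line was fitted to the bioassay points to obtain the ED50.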
Molecule `Cc1ccc2oc(-c3ccccc3)cc(=O)c2c1` [6-METHYLFLAVONE] showed an ED50 of 0.035 umol/cm2.
The molecule `COc1cc(O)c2c(=O)cc(-c3ccccc3)oc2c1O` [ISOWOGONIN] registered an ED50 greater than 10 umol/cm2.
`O=c1cc(-c2ccccc2)oc2c(O)c(O)cc(O)c12` [NORWOGONIN] returned an ED50 of 1.52 umol/cm2.
In turn, `COc1ccc(-c2cc(=O)c3c(OC)c(OC)c(OC)c(OC)c3o2)cc1` [TANGERETIN] came in with an ED50 of 0.28 umol/cm2.
Take `O=c1cc(-c2ccccc2)oc2cc(O)c(O)c(O)c12` [BAICALEIN]: the ED50 is 0.96 umol/cm2.
Then `COc1ccc(-c2oc3c(OC)c(OC)c(OC)c(O)c3c(=O)c2OC)cc1` [5-HYDROXYAURANETIN], with 0.11 umol/cm2; and `COc1ccc2c(=O)ccoc2c1` [7-METHOXYCHROMONE], with 0.096 umol/cm2; and `COc1c(O)cc2oc(-c3ccccc3)cc(=O)c2c1O` [OROXYLIN A], with greater than 10 umol/cm2.
As for `O=c1cc(-c2ccc(O)cc2)oc2cc(O)cc(O)c12` [APIGENIN], the ED50 is on record as greater than 10 umol/cm2.
`COc1ccc2oc(-c3ccccc3)cc(=O)c2c1` [6-METHOXYFLAVONE] came in with an ED50 of 0.15 umol/cm2.
The figure for `O=c1cc(-c2ccc(O)c(O)c2)oc2cc(O)cc(O)c12` [LUTEOLIN] is greater than 10 umol/cm2.
Molecule `COc1ccc(-c2cc(=O)c3c(OC)c(OC)c(OC)c(OC)c3o2)cc1OC` [NOBILETIN] gave an ED50 of 5.6 umol/cm2.
Molecule `O=c1cc(-c2ccccc2)oc2ccc(O)cc12` [6-HYDROXYFLAVONE] registered an ED50 greater than 10 umol/cm2.
Then `COc1cc2oc(C)cc(=O)c2c(OC)c1OC`, with 0.41 umol/cm2; and `O=c1cc(-c2ccccc2)oc2ccccc12` [FLAVONE], with 0.11 umol/cm2; and `COc1c(O)cc(O)c2c(=O)cc(-c3ccccc3)oc12` [WOGONIN], with 2 umol/cm2.
Then `COc1ccc2c(=O)cc(C)oc2c1`, with greater than 10 umol/cm2.
The figure for `COc1cc2oc(-c3ccccc3)cc(=O)c2c(O)c1OC` [MOSLOFLAVONE] is greater than 10 umol/cm2; for `O=c1ccoc2ccccc12` [CHROMONE] it is 0.168 umol/cm2; for `COc1cc(OC)c2c(=O)cc(C)oc2c1` it is greater than 10 umol/cm2.
As to `O=c1cc(-c2ccccc2)oc2cc(O)ccc12` [7-HYDROXYFLAVONE], the ED50 is reported as greater than 10 umol/cm2.
The figure for `COc1ccc2c(=O)cc(-c3ccccc3)oc2c1` [7-METHOXYFLAVONE] is 0.059 umol/cm2; for `O=c1cc(-c2ccccc2)oc2cc(O)cc(O)c12` [CHRYSIN] it is 2.5 umol/cm2; for `Cc1ccc2c(=O)cc(C)oc2c1` [2,7-DIMETHYLCHROMONE] it is 0.102 umol/cm2.
